The values that follow come from ChEMBL document CHEMBL4321819, “Simple Structural Modifications Converting a Bona fide MDM2 PROTAC Degrader into a Molecular Glue Molecule: A Cautionary Tale in the Design of PROTAC Degraders” (J Med Chem, 2019).

By IC50 is commonly meant the concentration that gives 50% inhibition. What is called DC50 is the concentration at which degradation of the target reaches its halfway point. High values mean degradation only at high concentration, low ones degradation at low concentration.

The source made the active and inactive calls. The calls are words filed in the database; no cut-off is given here.

Experiment [1] concerns the target Protein cereblon/Eukaryotic peptide chain release factor GTP-binding subunit ERF3A/DNA damage-binding protein 1/Cullin-4A (Homo sapiens) (UniProt Q96SW2+Q16531+Q13619+P15170). Briefly: Protac activity at GSPT1/CUL4/DDB1/CRBN in human RS4:11 cells expressing wild type p53 assessed as decrease in GSPT1 protein level after 2 hrs by Western blot analysis. The experiment is classed as cell-based. The procedure, abridged: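 RS4;11 (wild-type p53) or RS4;11/IRMI-2 (MDM2 inhibitor-resistant derivative, mutant p53) cells kept in RPMI 1640 with 10% FBS at 37 °C, 5% CO₂. 2×10^6 cells/well treated at the indicated concentrations and times, then lysed in ice-cold lysis buffer with protease inhibitor. GSPT1 detected by Western blot with a specific antibody.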

For experiment [2], the target named is T1, Eukaryotic peptide chain release factor GTP-binding subunit ERF3A (Homo sapiens, UniProt P15170). The experiment can be described thus: Induction of GSPT1 degradation in human MDA-MB-468 cells transfected with CRBN siRNA LQ-021086-11-0002 assessed as decrease in GSPT1 protein level at 0.1 uM after 2 to 24 hrs by Western blot analysis. Format: cell-based. The procedure, abridged:
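MDA-MB-231 or MDA-MB-468 cells transfected 2 days with CRBN siRNA (Lipofectamine RNAiMAX; non-targeting siRNA as control), then exposed to 0.1 μM for 2 h or 24 h. Cell culture was RPMI 1640 with 10% FBS at 37 °C, 5% CO2. GSPT1 and cereblon protein were probed by Western blot.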
In general terms: Immunoblotting shows a protein as a band on a membrane.

The target of experiment [3] is Cellular tumor antigen p53 (Homo sapiens) (UniProt P04637). The experiment can be described thus: Activation of p53 in human RS4:11 cells assessed as increase in PUMA mRNA expression at 3 nM after 1 to 2 hrs by qRT-PCR analysis. Format: cell-based. The procedure, abridged:
(§1)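 RS4;11 cells (RPMI 1640, 10% FBS, 37 °C, 5% CO2) treated with 3 nM or 10 nM compound; total RNA extracted and mRNA of p53 targets MDM2, CDKN1A, PUMA and BAX quantified by qRT-PCR. Mean ± standard error from at least three independent experiments.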

Experiment [4] deals with Protein cereblon/Eukaryotic peptide chain release factor GTP-binding subunit ERF3A (Homo sapiens) (UniProt Q96SW2+P15170). Briefly: Inhibition of cereblon binding with GSPT1 human MDA-MB-468 cells assessed as decrease in GSPT1 degradation at 0.1 uM after 2 hrs in presence of 30 uM lenalidomide by Western blot analysis. Format: cell-based. The procedure, abridged:
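MDA-MB-231 or MDA-MB-468 cells were treated 2 h with or without 30 μM lenalidomide to block cereblon binding. GSPT1 protein level was then assessed by Western blotting.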

The target in experiment [5] is Cellular tumor antigen p53 (Homo sapiens) (UniProt P04637). Briefly: Activation of p53 in human RS4:11 cells assessed as increase in CDKN1A mRNA expression at 3 nM after 1 to 2 hrs by qRT-PCR analysis. Format: cell-based. The procedure, abridged: as §1
Chain of Cellular tumor antigen p53 (Homo sapiens) (P04637 whole entry, looked up): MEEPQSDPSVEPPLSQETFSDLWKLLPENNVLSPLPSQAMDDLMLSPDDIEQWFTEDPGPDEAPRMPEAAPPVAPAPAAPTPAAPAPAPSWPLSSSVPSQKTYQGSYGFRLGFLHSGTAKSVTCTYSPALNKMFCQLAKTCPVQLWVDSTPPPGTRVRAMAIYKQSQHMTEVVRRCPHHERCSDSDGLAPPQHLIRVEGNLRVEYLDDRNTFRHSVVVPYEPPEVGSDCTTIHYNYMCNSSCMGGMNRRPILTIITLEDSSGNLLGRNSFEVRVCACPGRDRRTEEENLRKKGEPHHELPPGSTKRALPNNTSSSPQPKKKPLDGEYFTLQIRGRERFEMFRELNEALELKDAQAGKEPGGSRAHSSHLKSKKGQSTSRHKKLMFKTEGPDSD
On the technique in general: In qPCR the cycle at which signal appears reflects the starting amount.

Experiment [6] has as its system MDA-MB-468. Briefly: Antiproliferative activity against human MDA-MB-468 cells transfected with CRBN siRNA LQ-021086-11-0002 assessed as cell growth inhibition after 4 days by WST-8 assay. Format: functional, cell-based. The conditions noted are these: MDA-MB-468, 96 h. The procedure, abridged: (§2)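 MDA-MB-231 or MDA-MB-468 cells transfected for 2 days using Lipofectamine RNAiMAX with MDM2 siRNA, one of two CRBN siRNAs, or non-targeting control siRNA. Compound then added and growth read by WST-8 at 450 nm.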

Experiment [7] can be described thus: Antiproliferative activity against human RS4:11/IRMI-2 cells harboring p53 hotspot mutation Y236H/R249G assessed as cell growth inhibition after 4 days by WST-8 assay. The experiment is classed as functional, cell-based. The conditions noted are these: RS4-11, 96 h. The procedure, abridged:
(§3)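 Leukemia cells seeded at 10000–20000 cells/well, breast cancer lines at 5000–10000 cells/well. Serially diluted compound added, then 4 days at 37 °C, 5% CO2. Growth read with WST-8 reagent after at least 1 h, absorbance at 450 nm. RS4;11, MOLM-13 and breast lines were grown in RPMI 1640; MV-4-11 and HL-60 in IMDM; all with 10% FBS. Mean ± SE, at least three independent experiments.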

Experiment [8] concerns MDA-MB-468. The experiment can be described thus: Antiproliferative activity against human MDA-MB-468 cells assessed as cell growth inhibition after 4 days in presence of control siRNA for 3 days followed by compound treatment by WST-8 assay. Format: functional, cell-based. In general terms: Tetrazolium dyes change colour on reduction, which living cells bring about.
In experiment [9] the test system is MDA-MB-231. Briefly: Antiproliferative activity against human MDA-MB-231 cells transfected with CRBN siRNA LQ-021086-11-0002 assessed as cell growth inhibition after 4 days by WST-8 assay. Format: functional, cell-based. The conditions noted are these: MDA-MB-231, 96 h. The procedure, abridged:
as §2

Experiment [10] relates to MDA-MB-231. Briefly: Antiproliferative activity against human MDA-MB-231 cells transfected with MDM2 siRNA assessed as cell growth inhibition after 4 days by WST-8 assay. Format: functional, cell-based. Particulars: MDA-MB-231, 96 h. The procedure, abridged:
as §2

The subject of experiment [11] is MDA-MB-231. Briefly: Antiproliferative activity against human MDA-MB-231 cells assessed as cell growth inhibition after 4 days in presence of control siRNA for 3 days followed by compound treatment by WST-8 assay. The experiment is classed as functional, cell-based.
Experiment [12] has as its system RS4-11. The experiment can be described thus: Antiproliferative activity against human RS4:11 cells expressing wild type p53 assessed as cell growth inhibition after 4 days by WST-8 assay. Format: functional, cell-based. The conditions noted are these: RS4-11, 96 h. The procedure, abridged:
as §3

Experiment [13] deals with T1, Eukaryotic peptide chain release factor GTP-binding subunit ERF3A. The experiment can be described thus: Induction of GSPT1 degradation in human RS4:11 cells measured after 24 hrs by Western blot analysis. The experiment is classed as cell-based.
The target of experiment [14] is GSPT1/E3 ubiquitin-protein ligase Mdm2 (Homo sapiens) (UniProt Q00987+P15170). Briefly: Binding affinity to GSPT1/MDM2 in human MDA-MB-231 cells assessed as GSPT1 degradation at 0.1 to 1 uM after 2 hrs by Western blot analysis. The experiment is classed as cell-based.
Chain of GSPT1/E3 ubiquitin-protein ligase Mdm2 (Homo sapiens) (P15170 whole entry, looked up): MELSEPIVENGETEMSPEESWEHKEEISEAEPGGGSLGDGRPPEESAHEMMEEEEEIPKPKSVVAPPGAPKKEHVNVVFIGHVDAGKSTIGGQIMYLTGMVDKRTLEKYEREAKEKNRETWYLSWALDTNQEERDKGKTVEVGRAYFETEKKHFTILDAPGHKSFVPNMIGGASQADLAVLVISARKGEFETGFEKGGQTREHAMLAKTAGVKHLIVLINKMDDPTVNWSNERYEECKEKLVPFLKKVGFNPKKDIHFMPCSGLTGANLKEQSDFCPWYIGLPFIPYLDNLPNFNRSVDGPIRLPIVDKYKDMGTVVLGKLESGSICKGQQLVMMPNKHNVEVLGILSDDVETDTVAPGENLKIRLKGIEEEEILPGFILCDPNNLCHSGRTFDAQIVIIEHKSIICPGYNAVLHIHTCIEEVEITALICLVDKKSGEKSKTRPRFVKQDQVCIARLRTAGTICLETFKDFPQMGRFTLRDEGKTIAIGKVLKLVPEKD
Chain of GSPT1/E3 ubiquitin-protein ligase Mdm2 (Homo sapiens) (Q00987 whole entry, looked up): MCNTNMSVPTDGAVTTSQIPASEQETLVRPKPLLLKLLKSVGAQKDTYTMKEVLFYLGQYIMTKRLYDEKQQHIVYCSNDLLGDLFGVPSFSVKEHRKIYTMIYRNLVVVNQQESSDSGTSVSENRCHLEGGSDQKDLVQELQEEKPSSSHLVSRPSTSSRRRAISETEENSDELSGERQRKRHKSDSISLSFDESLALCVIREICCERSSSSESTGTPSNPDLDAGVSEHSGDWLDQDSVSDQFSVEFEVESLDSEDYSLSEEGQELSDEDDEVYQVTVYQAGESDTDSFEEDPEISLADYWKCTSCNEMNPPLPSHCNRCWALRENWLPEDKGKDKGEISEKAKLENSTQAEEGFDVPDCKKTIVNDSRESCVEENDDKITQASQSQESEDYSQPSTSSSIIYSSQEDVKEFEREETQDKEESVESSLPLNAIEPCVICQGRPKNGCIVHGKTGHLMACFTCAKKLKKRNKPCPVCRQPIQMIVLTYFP
The test system of experiment [15] is MOLM-13. The experiment can be described thus: Antiproliferative activity against human MOLM13 cells expressing wild type p53 assessed as cell growth inhibition after 4 days by WST-8 assay. Format: functional, cell-based. The conditions noted are these: MOLM-13, 96 h. The procedure, abridged:
as §3

Experiment [16] addresses Cellular tumor antigen p53 (Homo sapiens) (UniProt P04637). Briefly: Activation of p53 in human RS4:11 cells assessed as increase in MDM2 mRNA expression at 3 nM after 1 to 2 hrs by qRT-PCR analysis. Format: cell-based. The procedure, abridged: as §1

T1 sequence (P15170 whole entry): as the sequence (P15170 whole entry, looked up) above
Chain of Protein cereblon/Eukaryotic peptide chain release factor GTP-binding subunit ERF3A/DNA damage-binding protein 1/Cullin-4A (Homo sapiens) (P15170 whole entry, looked up): as above
Chain of Protein cereblon/Eukaryotic peptide chain release factor GTP-binding subunit ERF3A/DNA damage-binding protein 1/Cullin-4A (Homo sapiens) (Q13619 whole entry, looked up): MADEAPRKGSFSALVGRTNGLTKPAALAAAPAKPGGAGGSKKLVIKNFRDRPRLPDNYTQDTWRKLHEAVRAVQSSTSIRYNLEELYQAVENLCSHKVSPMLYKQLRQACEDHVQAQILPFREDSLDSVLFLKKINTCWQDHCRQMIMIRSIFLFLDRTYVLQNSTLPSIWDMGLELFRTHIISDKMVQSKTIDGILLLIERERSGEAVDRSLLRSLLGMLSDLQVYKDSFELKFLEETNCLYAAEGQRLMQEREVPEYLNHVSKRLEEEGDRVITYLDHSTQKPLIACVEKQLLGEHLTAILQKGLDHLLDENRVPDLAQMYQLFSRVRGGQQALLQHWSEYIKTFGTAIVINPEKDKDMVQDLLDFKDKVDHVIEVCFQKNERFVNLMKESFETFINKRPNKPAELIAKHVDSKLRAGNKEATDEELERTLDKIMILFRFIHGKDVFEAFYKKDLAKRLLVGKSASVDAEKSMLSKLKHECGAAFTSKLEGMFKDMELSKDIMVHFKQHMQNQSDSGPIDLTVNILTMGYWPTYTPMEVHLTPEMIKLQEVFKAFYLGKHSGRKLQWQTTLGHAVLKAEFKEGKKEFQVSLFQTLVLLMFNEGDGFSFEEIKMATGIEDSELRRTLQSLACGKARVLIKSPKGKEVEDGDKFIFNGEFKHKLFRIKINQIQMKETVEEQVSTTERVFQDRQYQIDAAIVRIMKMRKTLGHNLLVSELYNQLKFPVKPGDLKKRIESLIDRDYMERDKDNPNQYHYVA
Chain of Protein cereblon/Eukaryotic peptide chain release factor GTP-binding subunit ERF3A/DNA damage-binding protein 1/Cullin-4A (Homo sapiens) (Q16531 whole entry, looked up): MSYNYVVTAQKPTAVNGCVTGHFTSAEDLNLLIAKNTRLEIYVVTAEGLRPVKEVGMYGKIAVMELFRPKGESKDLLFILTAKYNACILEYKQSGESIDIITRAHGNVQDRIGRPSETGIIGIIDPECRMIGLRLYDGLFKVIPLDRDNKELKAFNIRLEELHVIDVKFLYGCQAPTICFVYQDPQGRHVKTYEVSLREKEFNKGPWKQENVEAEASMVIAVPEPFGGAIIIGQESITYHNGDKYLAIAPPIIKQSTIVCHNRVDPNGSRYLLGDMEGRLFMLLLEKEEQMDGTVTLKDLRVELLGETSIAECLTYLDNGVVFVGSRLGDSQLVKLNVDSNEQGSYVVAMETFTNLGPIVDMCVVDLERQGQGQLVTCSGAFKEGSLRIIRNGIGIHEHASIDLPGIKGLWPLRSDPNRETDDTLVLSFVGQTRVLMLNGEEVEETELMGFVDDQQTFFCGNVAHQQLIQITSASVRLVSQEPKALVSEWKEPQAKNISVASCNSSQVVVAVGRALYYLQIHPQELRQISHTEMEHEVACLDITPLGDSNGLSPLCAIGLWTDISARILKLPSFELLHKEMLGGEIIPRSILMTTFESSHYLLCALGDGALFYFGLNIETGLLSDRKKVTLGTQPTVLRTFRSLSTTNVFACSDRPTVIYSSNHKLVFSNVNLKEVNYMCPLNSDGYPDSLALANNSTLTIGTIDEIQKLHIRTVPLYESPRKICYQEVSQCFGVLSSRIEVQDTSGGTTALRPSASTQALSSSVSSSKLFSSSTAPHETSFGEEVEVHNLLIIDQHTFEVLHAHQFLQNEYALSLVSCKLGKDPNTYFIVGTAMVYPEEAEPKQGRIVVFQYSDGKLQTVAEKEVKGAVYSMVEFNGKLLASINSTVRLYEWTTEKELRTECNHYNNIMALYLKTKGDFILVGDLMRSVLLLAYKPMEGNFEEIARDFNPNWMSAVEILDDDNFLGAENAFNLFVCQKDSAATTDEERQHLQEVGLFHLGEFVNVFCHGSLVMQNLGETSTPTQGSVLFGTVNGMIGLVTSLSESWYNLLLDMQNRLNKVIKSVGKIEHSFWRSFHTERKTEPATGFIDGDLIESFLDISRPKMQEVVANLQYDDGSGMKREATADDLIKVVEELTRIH
Chain of Protein cereblon/Eukaryotic peptide chain release factor GTP-binding subunit ERF3A/DNA damage-binding protein 1/Cullin-4A (Homo sapiens) (Q96SW2 whole entry, looked up): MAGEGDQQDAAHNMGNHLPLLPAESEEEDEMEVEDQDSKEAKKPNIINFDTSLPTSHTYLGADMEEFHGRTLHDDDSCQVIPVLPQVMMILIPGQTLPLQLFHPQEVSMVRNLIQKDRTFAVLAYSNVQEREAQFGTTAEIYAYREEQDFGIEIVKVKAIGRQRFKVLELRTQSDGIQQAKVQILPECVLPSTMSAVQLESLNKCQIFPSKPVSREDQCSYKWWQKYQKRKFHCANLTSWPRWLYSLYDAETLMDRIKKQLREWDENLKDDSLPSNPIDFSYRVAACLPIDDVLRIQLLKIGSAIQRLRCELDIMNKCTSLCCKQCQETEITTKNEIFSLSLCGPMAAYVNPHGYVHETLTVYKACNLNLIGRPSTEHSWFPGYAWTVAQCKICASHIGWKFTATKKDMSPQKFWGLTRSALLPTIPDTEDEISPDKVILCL
Chain of Protein cereblon/Eukaryotic peptide chain release factor GTP-binding subunit ERF3A (Homo sapiens) (P15170 whole entry, looked up): as the sequence (P15170 whole entry, looked up) above
Chain of Protein cereblon/Eukaryotic peptide chain release factor GTP-binding subunit ERF3A (Homo sapiens) (Q96SW2 whole entry, looked up): as the sequence (Q96SW2 whole entry, looked up) above

Consider `O=C1CCC(N2Cc3c(CCCCCNC(=O)[C@@H]4NC5(CCCCC5)[C@@]5(C(=O)Nc6cc(Cl)ccc65)[C@H]4c4cccc(Cl)c4F)cccc3C2=O)C(=O)N1` (stereo partly specified), for which the result in experiment [1] was Active. In addition, the result in experiment [2], in experiment [3], in experiment [5], in experiment [14] and in [16] was inactive. In addition, in experiment [4], the inhibition result is “Active”. Further, the half-maximal inhibitory concentration (IC50) was > 1000 nM in experiment [6]; 3.4 nM in experiment [7]; 62 nM in [8]; > 3000 nM in experiment [9]; 19.3 nM in [10]; 30 nM in experiment [11]. Further, the concentration for half-maximal inhibition (IC50) is 3.5 nM in experiment [12] and 24.6 nM in [15]. In addition, the half-maximal degradation concentration (DC50) in experiment [13] was 1.3 nM.
